Experimental findings from ChEMBL document CHEMBL4396903, “Chain-Shortened Myostatin Inhibitory Peptides Improve Grip Strength in Mice” (ACS Med Chem Lett, 2019) are described below.

Active and inactive are the calls of the source. No cut-off for these calls is given here. Square brackets hold non-standard residues; d marks the D form. Peptide text beside a SMILES is read from it. * marks the point of attachment. Acetyl(2-naphthyloxy) = O=C(COc1ccc2ccccc2c1)*; Chg = N[C@H](C(=O)O)C1CCCCC1

The target of test [1] is Growth/differentiation factor 8 (Homo sapiens) (UniProt O14793). The test can be described thus: Inhibition of myostatin (unknown origin) expressed in HEK293 cells at 0.3 uM incubated for 4 hrs by dual luciferase reporter gene assay. Format: cell-based. Summed up: (§1)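 Luciferase reporter assay of myostatin inhibition in HEK293 cells. Peptides were prepared as 3 mM DMSO stocks, then tested at a single final concentration (10, 3 or 0.3 μM). Results are given as mean ± SD (n = 3).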

The target is the same in test [2]. Briefly: Inhibition of myostatin (unknown origin) expressed in HEK293 cells at 10 uM incubated for 4 hrs by dual luciferase reporter gene assay. Format: cell-based. In short, it runs like this: as §1
Background: Reporter assays use an easily measured gene product as a stand-in for the process of interest.

Test [3] concerns Mus musculus. The test can be described thus: In vivo induction of muscular hypertrophy in mdx mouse assessed as increase in weight of TA muscles at 30 nmol, im administered on 0 and 14 day and measured on day 42 by relative to control. Format: functional.
Test [4] relates to Mus musculus. Briefly: In vivo induction of muscular hypertrophy in mdx mouse assessed as hind limb strength at 30 nmol, im administered on 0 and 14 day and measured on day 42 by grip strength meter method (reference value: 4.41 +/- 0.31 Kg). Format: functional.
The test system of test [5] is Mus musculus. The test can be described thus: In vivo induction of muscular hypertrophy in mdx mouse assessed as increase in muscle function at 30 nmol, im administered on 0 and 14 day and measured on day 42 by grip strength meter method relative to control. Format: functional.
Test [6] relates to Mus musculus. The test can be described thus: In vivo induction of muscular hypertrophy in im dosed C57BL/6 mouse assessed as increase in gastrocnemius muscle fiber size administered on 0 and 14 day and measured on day 42 by hematoxylin and eosin staining based assay. Format: functional, organism-based.
Test [7] relates to Mus musculus. The test can be described thus: In vivo induction of muscular hypertrophy in im dosed mdx mouse assessed as increase in gastrocnemius muscle fiber size administered on 0 and 14 day and measured on day 42 by hematoxylin and eosin staining based assay. Format: functional, organism-based. In short, it runs like this:
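Male mdx mice aged 5 weeks received intramuscular injections, with saline-injected controls. Gastrocnemius fiber size was assessed histologically by hematoxylin and eosin staining.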

Sequence of Growth/differentiation factor 8 (Homo sapiens) (O14793 267-375 limits assumed): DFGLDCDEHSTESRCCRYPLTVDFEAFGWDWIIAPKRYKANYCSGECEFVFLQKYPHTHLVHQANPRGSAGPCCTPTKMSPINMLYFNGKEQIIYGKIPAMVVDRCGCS

Take `CC[C@H](C)[C@H](NC(=O)[C@H](CCC(N)=O)NC(=O)[C@@H](NC(=O)[C@H](CCCCN)NC(=O)[C@@H](NC(=O)[C@H](Cc1c[nH]c2ccccc12)NC(=O)[C@H](CCCNC(=N)N)NC(=O)[C@@H](NC(=O)[C@H](Cc1ccc(O)cc1)NC(=O)[C@@H](N)Cc1c[nH]c2ccccc12)[C@@H](C)CC)[C@@H](C)CC)[C@@H](C)CC)C(=O)N[C@@H](Cc1c[nH]c2ccccc12)C(=O)N[C@@H](CO)C(=O)N[C@@H](CCCCN)C(=O)N[C@H](C(=O)N[C@@H](CCCNC(=N)N)C(=O)N[C@@H](CC(C)C)C(N)=O)C1CCCCC1` (H-WYIRWIKIQIWSK[Chg]RL-NH2): the inhibition result in test [1] is “Active”.
On the same count and under the same terms, the entry for `CC[C@H](C)[C@H](NC(=O)[C@H](CCC(N)=O)NC(=O)[C@@H](NC(=O)[C@H](CCCCN)NC(=O)[C@@H](NC(=O)[C@H](Cc1c[nH]c2ccccc12)NC(=O)[C@H](CCCNC(=N)N)NC(=O)[C@@H](NC(=O)[C@H](Cc1ccc(O)cc1)NC(=O)[C@@H](N)Cc1c[nH]c2ccccc12)[C@@H](C)CC)[C@@H](C)CC)C1CCCCC1)C(=O)N[C@@H](Cc1c[nH]c2ccccc12)C(=O)N[C@@H](CO)C(=O)N[C@@H](CCCCN)C(=O)N[C@H](C(=O)N[C@@H](CCCNC(=N)N)C(=O)N[C@@H](CC(C)C)C(N)=O)C1CCCCC1` is “Active”.
In the case of H-WYIEAIKIQILSKLRL-NH2, in test [2], the inhibition entry was “Active”.
As to `CC[C@H](C)[C@H](NC(=O)[C@H](CCC(N)=O)NC(=O)[C@@H](NC(=O)[C@H](CCCCN)NC(=O)[C@@H](NC(=O)[C@@H](Cc1c[nH]c2ccccc12)NC(=O)[C@H](CCCNC(=N)N)NC(=O)[C@@H](NC(=O)[C@H](Cc1ccc(O)cc1)NC(=O)[C@@H](N)Cc1c[nH]c2ccccc12)[C@@H](C)CC)[C@@H](C)CC)C1CCCCC1)C(=O)N[C@@H](Cc1c[nH]c2ccccc12)C(=O)N[C@@H](CO)C(=O)N[C@@H](CCCCN)C(=O)N[C@H](C(=O)N[C@@H](CCCNC(=N)N)C(=O)N[C@@H](CC(C)C)C(N)=O)C1CCCCC1`, the Activity was 114% with Mus musculus [3], 5.92 kg/kg in the test with Mus musculus [4] and 130% in the test with Mus musculus [5].
H-WYFRWIKIQIWSKLRL-NH2: the inhibition result in test [1] is “Active”.
On to H-SRIEWIKIQIWSKLRL-NH2, for which the inhibition result in test [2] is “Active”.
`CC[C@H](C)[C@H](NC(=O)[C@H](CCCNC(=N)N)NC(=O)[C@H](CO)NC(=O)[C@H](Cc1ccc(O)cc1)NC(=O)[C@H](CCCNC(=N)N)NC(=O)[C@@H](NC(=O)[C@H](CC(N)=O)NC(=O)[C@H](CCC(N)=O)NC(=O)[C@H](CCCNC(=N)N)NC(=O)COc1ccc2ccccc2c1)[C@@H](C)O)C(=O)N[C@@H](CCC(=O)O)C(=O)N[C@@H](Cc1c[nH]c2ccccc12)C(=O)N[C@H](C(=O)N[C@@H](CCCCN)C(=O)N[C@H](C(=O)N[C@@H](CCC(N)=O)C(=O)N[C@H](C(=O)N[C@H](C(=O)N[C@@H](CO)C(=O)N[C@@H](CCCCN)C(=O)N[C@@H](CC(C)C)C(=O)N[C@@H](CCCNC(=N)N)C(=O)N[C@@H](CC(C)C)C(N)=O)[C@@H](C)CC)[C@@H](C)CC)[C@@H](C)CC)[C@@H](C)CC` ({Acetyl(2-naphthyloxy)}-RQNTRYSRIEWIKIQIISKLRL-NH2): the result with Mus musculus [6] was Active.
For the compound `CC[C@H](C)[C@H](NC(=O)[C@H](CCC(N)=O)NC(=O)[C@@H](NC(=O)[C@H](CCCCN)NC(=O)[C@@H](NC(=O)[C@H](Cc1c[nH]c2ccccc12)NC(=O)[C@H](CCCNC(=N)N)NC(=O)[C@@H](NC(=O)[C@H](Cc1ccc(O)cc1)NC(=O)[C@@H](N)Cc1c[nH]c2ccccc12)[C@@H](C)CC)[C@@H](C)CC)C1CCCCC1)C(=O)N[C@@H](Cc1c[nH]c2ccccc12)C(=O)N[C@@H](CO)C(=O)N[C@@H](CCCCN)C(=O)N[C@@H](CC(C)C)C(=O)N[C@@H](CCCNC(=N)N)C(=O)N[C@@H](CC(C)C)C(N)=O` (H-WYIRWIK[Chg]QIWSKLRL-NH2), in test [1], the inhibition result is “Active”.
As for H-WYIRWIKIQFWSKLRL-NH2, the inhibition entry in test [1] was “Active”.
On to H-SRIEWIKIQIISKLRL-NH2, for which, in test [2], the inhibition result was “Active”.
Consider H-SRIEAIKIQILSKLRL-NH2, for which, in test [2], the inhibition result is “inactive”.
For H-WYIRWIKIQIWSKLRL-NH2, in test [1], the inhibition result was “Active”. Moreover, the result in the test with Mus musculus [7] and in the test with Mus musculus [6] was Active.
